TLR9-MyD88 block: inhibitors of human TLR9-MyD88 binding | CHO BLA complementation TLR9-MyD88, CCF4 FRET ratio | actives 0.21% (n = 340,000) | inhibition, % at 4.98 µM | Q9NR96+Q99836;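 active means inhibition above the mean over all tested compounds plus 3 SD, cut at about 21% in these data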;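 further: 0% = DMSO only wells and 100% = clavulanate BLA inhibitor control wells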
UPR CHOP act: apoptotic UPR (CHOP) activation | actives 0.34% (n = 330,000) | CHO-CHOP luciferase reporter, luminescence; percent of tunicamycin response over DMSO baseline | AID 449763 | activation, % at 10 µM;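 active means at 10 µM dose, activation of 40% or more, normalized to positive control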;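 further: 100% = tunicamycin at 10 µg/mL and 0% = DMSO alone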
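Assay system: CHO cells with stable CHOP pathway luciferase reporter; Buffer or medium: F12 plus 10% serum; Times: 16-18 h cell attachment, then 6 h compound exposure, 37 °C; Signal: luciferase luminescence; Read-out basis: percent activation relative to tunicamycin control; Control set: tunicamycin high control, DMSO low control.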
NOD2 RIPK2 PPI: blocks binding of human NOD2 to RIPK2. CHO BLA complementation NOD2-RIPK2, CCF4 ratio. inhibition, % at 4.98 µM. actives 0.38% (n = 360,000). AID 624267; in the data active means inhibition above about 21%;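 further: 0% = vehicle only and 100% = reference blocker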
Target sequence (O43353 whole entry, looked up): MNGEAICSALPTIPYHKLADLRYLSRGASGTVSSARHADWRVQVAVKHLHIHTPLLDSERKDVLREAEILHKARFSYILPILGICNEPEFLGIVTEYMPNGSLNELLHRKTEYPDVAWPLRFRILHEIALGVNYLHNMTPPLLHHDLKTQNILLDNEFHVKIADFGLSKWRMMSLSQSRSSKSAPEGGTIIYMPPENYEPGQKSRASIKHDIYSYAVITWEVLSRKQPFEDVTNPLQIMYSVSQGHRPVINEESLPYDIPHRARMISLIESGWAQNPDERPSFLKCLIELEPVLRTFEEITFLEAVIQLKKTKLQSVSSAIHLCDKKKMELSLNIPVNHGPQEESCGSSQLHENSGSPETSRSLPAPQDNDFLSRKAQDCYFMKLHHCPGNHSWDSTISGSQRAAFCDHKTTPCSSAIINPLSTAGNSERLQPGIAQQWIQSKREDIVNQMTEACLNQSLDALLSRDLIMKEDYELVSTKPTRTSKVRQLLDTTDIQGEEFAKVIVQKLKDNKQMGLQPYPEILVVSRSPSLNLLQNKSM
CHOP inhibitor: inhibitors of CHOP induction in ER stress response. CHO-K1 CHOP-promoter luciferase, tunicamycin-induced, 15-18 h. inhibition, % at 10 µM. actives 3.8% (n = 220,000). AID 2732;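 active means compounds that reduced the stress-induced luciferase reporter signal by more than about 70% of percent inhibition, limit read from the data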;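 further: 0% = tunicamycin plus vehicle and 100% = wells without tunicamycin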
XBP1 UPR activ: adaptive UPR (XBP1) activation. CHO-XBP1 luciferase reporter, IRE1-XBP1 UPR activation, luminescence; percent of tunicamycin response, DMSO as zero. activation, % at 20 µM. AID 463104. actives 0.33% (n = 330,000);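 active means versus positive control, 20 µM dose yields 30% or more activation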;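 further: 100% = tunicamycin at 10 µg/mL and 0% = DMSO only wells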
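Material: CHO-XBP1 cells stably carrying IRE1-XBP1-driven luciferase reporter | Medium: F12 with 10% serum | Compound dosing: 20 µM single concentration, DMSO 1% | Incubation: Overnight seeding at 37 °C, 6 h compound treatment at 37 °C | Detection: Steady-Glo luminescence read | Read-out basis: % activation of reporter signal versus tunicamycin and DMSO controls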
TLR4 MyD88 comp: blocks binding of human TLR4 to MyD88; O00206+Q99836; HeLa CL3-4 TLR4/MyD88 BLA complementation, FRET ratio; inhibition, % at 8.4 µM; actives 0.18% (n = 200,000); AID 861; in the data active means inhibition above about 25%;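 further: 0% = vehicle and 100% = reference inhibitor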
The depositor's hits bear a star; x = not tested or not shown; ! = not confirmed by another sample. Only a selection was taken, and hits are over-represented in it overall.

SMILES	TLR9-MyD88 block	UPR CHOP act	NOD2 RIPK2 PPI	CHOP inhibitor	XBP1 UPR activ	TLR4 MyD88 comp
CC(=O)Nc1ccc(OCC(O)Cn2c3ccccc3c3ccccc32)c(C)c1 (stereo not given)	-2.7	1.0	-1.7	62.0	0.3	-12.3
O=C(O)c1ccc(OCC(O)Cn2c3ccccc3c3ccccc32)cc1 (stereo not given)	-3.7	-1.6	6.1	12.3	-3.1	x
c1ccc(-c2nc(-c3ccccn3)no2)cc1	0.3	-7.7	-10.4	59.7	-9.3	6.0
Cc1noc(C)c1C(=O)N1CCC1(C)C(=O)NS(=O)(=O)c1ccccc1C(F)(F)F (stereo not given)	x	x	-7.7	x	x	x
Cc1ccc2nc(-c3ccccc3)c(Cc3ccsc3)n2c1	x	x	-15.0	x	x	x
Cc1ccc(N(CC(=O)NCc2ccc3c(c2)OCO3)C(=O)CCC(=O)Nc2ccccn2)cc1	11.2	2.3	-8.5	x	-2.2	x
CC1(C(=O)NS(=O)(=O)C2CC2)CCCN(C(=O)c2cccc(OC(F)(F)F)c2)C1 (stereo not given)	x	x	-2.9	x	x	x
O=C1NC[C@@H](CCCCN2C[C@H](Cc3ccccc3)N(Cc3ccccc3)C(=O)C2=O)N(Cc2ccccc2)C1=O	x	x	-15.9	x	x	x
Cc1ccc(-c2ccc(/C=N/N3C(=O)C4C5C=CC(CC5)C4C3=O)o2)c([N+](=O)[O-])c1 (stereo not given)	10.5	4.6	7.5	88.8*	1.1	5.3
O=c1c2cccc(Cl)c2nc2n1Cc1ccccc1-2	-2.4	6.0	-4.1	-13.4	0.8	x
O=C(CNc1ccc(F)cc1)N/N=C1\CCCc2ccccc21	-4.4	-2.1	0.3	70.5*	-3.5	12.3
CC(=O)OCCNc1cc(N2CCN(C)CC2)c2noc3c2c1C(=O)c1ccccc1-3	5.5	x	-7.5	19.1	x	-6.6
Cc1ccc(OCCOCCOc2cccc3cccnc23)c(Br)c1	3.6	-2.5	1.7	-11.8	-2.0	-2.9
CCCCCCCCCCS(=O)(=O)N/N=C/c1ccccc1OC	-7.9	1.8	-7.6	81.9*	-1.0	-21.5
CCc1cccc(CC)c1NC(=O)CN1CC(C)SC1=NC1CCCCC1 (stereo not given)	1.9	-2.6	-8.6	61.2	-0.8	-0.3
Oc1ccc(N=Nc2c(O)ccc3ccccc23)cc1	9.0	0.3	3.7	92.3*	6.4	9.4
COc1ccc(-c2nc(N)nc(C)c2Oc2ccccc2Br)c(O)c1	-10.2	-0.2	-2.0	95.4*	-2.6	-7.7
Nc1c(N(CCO)C(=O)c2ccccc2OCc2ccccc2Cl)c(=O)[nH]c(=O)n1Cc1ccccc1	-11.4	x	-2.2	x	x	x
CSc1ccccc1NC(=O)c1cc(CC(C)C)on1	-9.8	4.8	-2.5	75.2*	0.0	1.0
Cc1ccc(OC(=O)CN2C(=O)c3ccccc3C2=O)cc1C	-5.7	2.0	8.8	x	-1.2	x
COc1cc2c(cc1OC)CN(c1nc(CN3CCCC3)nc3sc(C)c(C)c13)CC2	3.0	-2.9	-2.0	78.4*	2.1	2.0
Nc1c(N=Nc2cccc(Cl)c2)c(=O)[nH]n1-c1ccccc1	-8.0	4.1	-8.0	72.3*	2.5	1.7
O=Cc1ccc2ccc3cccnc3c2n1	7.1	2.6	3.9	x	5.3	x
COc1ccc(/C=C/C(=O)c2ccc(O)cc2)cc1COc1ccc(F)cc1	8.8	2.8	1.2	85.0*	0.0	7.4
CC(CCc1ccccc1)NC(=O)COC(=O)c1ccc(S(C)(=O)=O)c([N+](=O)[O-])c1 (stereo not given)	8.5	12.0	11.7	101.4*	-6.8	9.0
SMILES	TLR9-MyD88 block	UPR CHOP act	NOD2 RIPK2 PPI	CHOP inhibitor	XBP1 UPR activ	TLR4 MyD88 comp
Cc1c(C#N)c(N)nc2c3c(sc12)NC(=O)CC3c1ccc(Cl)cc1 (stereo not given)	-5.8	3.9	-2.4	101.4*	8.4	2.7
CC(OC(=O)CCN1C(=O)c2cccc([N+](=O)[O-])c2C1=O)C(=O)Nc1cc(Cl)cc(Cl)c1 (stereo not given)	-4.0	1.0	-14.2	82.3*	-0.6	13.2
FC(F)(F)c1cccc(N2CCN(c3ccc4nnc(-c5ccccc5)n4n3)CC2)c1	1.4	-0.5	2.1	85.0*	-0.3	12.4
CCCCCc1nc2c(C#N)c(-c3ccc(Cl)cc3)ccn2n1	1.8	2.7	-5.2	91.6*	4.2	-9.7
COc1cccc(NS(=O)(=O)c2c(C)cc(C)cc2C)c1	-4.2	2.2	1.6	94.9*	0.3	11.1
COc1ccccc1Nc1nc(-c2sc(NC(=O)c3ccc([N+](=O)[O-])cc3)nc2C)cs1	x	3.2	x	41.4	32.0*	-5.3
CCc1c(C)sc(NC(=O)c2cc(-c3cc(OC)ccc3OC)on2)c1C#N	-9.8	3.9	-13.4	85.9*	18.4	-27.4
O=C(CCc1ccccc1)NC(=S)Nc1cccc(Br)c1	-2.2	8.2	-6.0	71.8*	1.4	19.9
CCCc1nc(SCc2ccccn2)c2c(=O)n(C)c(=O)n(C)c2n1	1.6	3.4	-1.2	70.3*	-1.8	-4.1
COc1cc(C(=O)Nc2cccc(-c3nc4cc(C)cc(C)c4o3)c2)cc(OC)c1OC	-9.4	x	4.8	76.0*	x	1.1
COc1cc(OC)cc(-n2nnnc2SCC(=O)N2CCCc3ccccc32)c1	-5.3	0.0	-7.9	17.8	-2.3	-3.5
O=C(NC(c1ccc(-c2ccccc2)cc1)c1cnccn1)C1CCN(Cc2cccc(C(F)(F)F)c2)CC1 (stereo not given)	x	x	-3.9	x	x	x
CCOC(=O)c1cc2c3ccccc3n(CC)c2nc1N	7.6	-3.2	-21.9	73.3*	3.7	-2.4
Cc1ccc(-c2cn3nc(C)c(C)nc3n2)cc1	12.2	-9.3	5.8	81.3*	-4.6	-8.6
COc1ccc(CNC(=O)c2c(C)oc3c2C(=O)c2ccccc2C3=O)cc1	-11.3	6.9	3.4	-21.0	2.8	-11.6
Cc1ccccc1NC1=CC(=O)CC(C)(C)C1	-1.0	1.5	-2.1	-11.8	1.4	5.3
O=C(N/C(=C/c1ccccc1)C(=O)N1CCCCC1)c1ccccc1	3.9	0.6	-9.4	x	-2.7	x
CCCCCCN1CCN(C2CN(Cc3cn(Cc4ccccc4)nn3)S(=O)(=O)C2)CC1 (stereo not given)	x	x	-12.9	x	x	x
CCCCOc1ccc(Br)cc1CSC(=N)N	-1.8	x	-2.4	76.2*	x	-1.3
Cc1ccc(-c2nc(-c3ccccn3)no2)cc1Cl	0.7	-8.5	-39.8	82.7*	-7.8	-10.8
OC(c1ccccc1)c1nc(-c2cccs2)cs1 (stereo not given)	x	x	-17.5	x	x	x
CC1(c2ccc(OC(F)F)cc2)NC(=O)N(CC(=O)Nc2ccccc2)C1=O (stereo not given)	-3.6	4.3	0.0	x	10.1	x
